Results of several laboratories.
Protocols differ between the studies behind these lines. In brackets after ≈: the same amount, converted by molar mass.
Read-out: microbial growth

SMILES | organism | technique | strain | time | setting | MIC [µg/mL]
CC(C)[C@H](N)C(=O)OCCCCCn1cnc2nc(NCc3ccc(Cl)c(Cl)c3)[nH]c(=O)c21 | Lactobacillus acidophilus | agar dilution |  | 48 h |  | 8 (≈ 16.1 µM)
COC(=O)c1cc(-c2cccc(NC(=O)Nc3cccc(Cl)c3Cl)c2)on1 | Escherichia coli | broth dilution | ATCC25922 |  |  | > 64
CN[C@H](CC(C)C)C(=O)N[C@H]1C(=O)N[C@@H](CC(N)=O)C(=O)N[C@H]2C(=O)N[C@H]3C(=O)N[C@H](C(=O)N[C@H](C(=O)O)c4cc(O)cc(O)c4-c4cc3ccc4O)[C@H](O)c3ccc(c(Cl)c3)Oc3cc2cc(c3O[C@@H]2O[C@H](CO)[C@@H](O)[C@H](O)[C@H]2O[C@H]2C[C@](C)(N)[C@H](O)[C@H](C)O2)Oc2ccc(cc2Cl)[C@H]1O | Lactobacillus acidophilus | agar dilution |  | 48 h |  | 2 (≈ 1.38 µM)
COc1ccc(-c2nc3ccc(C)cc3[nH]2)cc1OC | Staphylococcus aureus | broth dilution | ATCC43300 MRSA |  | drug-resistant strain | 256 (≈ 954 µM)
Cc1ccc2[nH]c3c(c2c1)CCCC3NCCc1ccc(O)cc1 (centres unmarked) | Micrococcus luteus | broth dilution | DSM1790 |  |  | 8 (≈ 25 µM)
CC1(C)CC[C@]2(C(=O)O)CC[C@]3(C)C(=CC[C@@H]4[C@@]5(C)CC[C@H](O)C(C)(C)[C@@H]5CC[C@]43C)[C@@H]2C1 | Staphylococcus aureus |  | ATCC29213 |  |  | 128 (≈ 280 µM)
COC(=O)c1cc(-c2cccc(NC(=O)Nc3cccc(Br)c3)c2)on1 | Escherichia coli | broth dilution | ATCC25922 |  |  | > 64
Clc1ccc(-c2nc3ccccc3[nH]2)cc1Cl | Staphylococcus aureus | broth dilution | ATCC43300 MRSA |  | drug-resistant strain | 64 (≈ 243 µM)
c1ccc(CCOC2CCCc3c2[nH]c2ccccc32)cc1 (centres unmarked) | Micrococcus luteus | broth dilution | DSM1790 |  |  | 128 (≈ 439 µM)
Cc1ccc2nc(-c3ccc4c(c3)OCO4)[nH]c2c1 | Staphylococcus aureus | broth dilution | ATCC43300 MRSA |  | drug-resistant strain | 512 (≈ 2030 µM)
COC(=O)c1cc(-c2cccc(NC(=S)NC3CCCCC3)c2)on1 | Escherichia coli | broth dilution | ATCC25922 |  |  | > 64
